Source: ChEMBL document CHEMBL1799999, “N-benzoylated phenoxazines and phenothiazines: synthesis, antiproliferative activity, and inhibition of tubulin polymerization” (J Med Chem, 2011)
Activity calls are given as the source filed them. No cut-off for these calls is given here.

Tests used:
[1] = system: ASPC1; assay: Antiproliferative activity against human AsPC1 cells after 72 hrs by sulforhodamine staining method; type: functional; conditions: ASPC1, 72 h
How it was run: (§1)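 Panel of 83 solid-tumour lines plus resting PBMC, run by the DTP NCI sulforhodamine B staining protocol. Compound exposure 72 h, concentrations from 0.0001 to 10 μM. GI50 taken per line; z-scores computed relative to the panel mean GI50.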

[2] = system: SK-OV-3; assay: Antiproliferative activity against human SKOV3 cells after 48 hrs by alamar blue assay; type: functional, cell-based; conditions: SK-OV-3, 48 h
How it was run: (§2)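 Cells seeded in growth medium and grown 24 h at 37 °C/5% CO2. 10 mM DMSO stocks diluted in half-log steps into medium, final DMSO 0.316%. After 45 h of compound exposure, AlamarBlue (resazurin) added for a further 3 h, giving 48 h total. Fluorescence read at 590 nm against untreated and cell-free blanks. At least two replicates; IC50 by nonlinear regression.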

[3] = system: HT-1080; assay: Antiproliferative activity against human HT1080 cells after 72 hrs by sulforhodamine staining method; type: functional; conditions: HT-1080, 72 h; how it was run: as §1
[4] = system: BXPC-3; assay: Antiproliferative activity against human BxPC3 cells after 72 hrs by sulforhodamine staining method; type: functional; conditions: BXPC-3, 72 h; how it was run: as §1
[5] = cells; conditions: Homo sapiens, 451Lu, 48 h
[6] = system: COLO-678; assay: Antiproliferative activity against human COLO-678 cells after 72 hrs by sulforhodamine staining method; type: functional; conditions: COLO-678, 72 h; how it was run: as §1
[7] = system: NCI-H460; assay: Antiproliferative activity against human NCI-H460 cells after 48 hrs by alamar blue assay; type: functional, cell-based; conditions: NCI-H460, 48 h; how it was run: as §2
[8] = Antiproliferative activity against human resting PBMC after 72 hrs by sulforhodamine staining method; type: cell-based; how it was run: as §1
[9] = system: K562; assay: Cell cycle arrest in human K562 cells assessed as accumulation at G2/M phase at 30 nM after 24 hrs by flow cytometric analysis; type: functional, cell-based
How it was run: (§3)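 K562 cells (2 × 10^5/mL) exposed to graded concentrations for 24 h at 37 °C; vehicle DMSO/MeOH 1:1. Washed in PBS, fixed in ice-cold 70% ethanol, stained 30 min with propidium iodide 0.02 mg/mL plus RNase 0.2 mg/mL. DNA content read by flow cytometry with 488 nm excitation; G2/M fraction scored.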

[10] = system: MIA PaCa-2; assay: Antiproliferative activity against human MIAPaCa2 cells after 72 hrs by sulforhodamine staining method; type: functional; conditions: MIA PaCa-2, 72 h; how it was run: as §1
[11] = Antiproliferative activity against human MDA-MB-436 cells after 72 hrs by sulforhodamine staining method; type: functional; conditions: MDA-MB-436, 72 h; how it was run: as §1
[12] = system: COLO 205; assay: Antiproliferative activity against human COLO205 cells after 72 hrs by sulforhodamine staining method; type: functional; conditions: COLO 205, 72 h; how it was run: as §1
[13] = Antiproliferative activity against human MT3 cells after 72 hrs by sulforhodamine staining method; type: functional; conditions: MT-3, 72 h; how it was run: as §1
[14] = system: K562; assay: Antiproliferative activity against human K562 cells after 48 hrs by hemocytometric analysis; type: functional, cell-based; conditions: K562, 48 h
How it was run: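 K562 cells in RPMI 1640 with 10% FBS at 37 °C/5% CO2, plated at 2 × 10^5 cells/mL. Compounds in DMSO/methanol 1:1, final vehicle 0.5%. Cells counted in a Neubauer hemocytometer after 48 h and expressed as % of untreated control. Triplicate wells, three experiments; IC50 by nonlinear regression.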

[15] = system: HT-29; assay: Antiproliferative activity against human HT-29 cells after 72 hrs by sulforhodamine staining method; type: functional; conditions: HT-29, 72 h; how it was run: as §1
[16] = system: SK-MEL-28; assay: Antiproliferative activity against human SK-MEL-28 cells after 72 hrs by sulforhodamine staining method; type: functional; conditions: SK-MEL-28, 72 h; how it was run: as §1
[17] = system: A-375; assay: Antiproliferative activity against human A375 cells after 72 hrs by sulforhodamine staining method; type: functional; conditions: A-375, 72 h; how it was run: as §1
[18] = system: MG-63; assay: Antiproliferative activity against human MG63 cells after 72 hrs by sulforhodamine staining method; type: functional; conditions: MG-63, 72 h; how it was run: as §1
[19] = system: BT-549; assay: Antiproliferative activity against human BT549 cells after 48 hrs by alamar blue assay; type: functional, cell-based; conditions: BT-549, 48 h; how it was run: as §2
[20] = system: IGROV-1; assay: Antiproliferative activity against human IGROV1 cells after 72 hrs by sulforhodamine staining method; type: functional; conditions: IGROV-1, 72 h; how it was run: as §1
[21] = system: SK-N-SH; assay: Antiproliferative activity against human SK-N-SH cells after 72 hrs by sulforhodamine staining method; type: functional; how it was run: as §1
[22] = system: RD; assay: Antiproliferative activity against human RD cells after 72 hrs by sulforhodamine staining method; type: functional; how it was run: as §1
[23] = system: SW480; assay: Antiproliferative activity against human SW480 cells after 48 hrs by alamar blue assay; type: functional, cell-based; conditions: SW480, 48 h; how it was run: as §2
[24] = target: Tubulin (Sus scrofa, UniProt P02554+P02550); assay: Inhibition of pig tubulin polymerization determined after 45 mins at 37 degC by turbidimetric analysis; type: protein assay
How it was run: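 Microtubule protein (80–90% tubulin with MAPs) from porcine brain, isolated by two cold/warm cycles. Buffer: 20 mM PIPES pH 6.8, 80 mM NaCl, 0.5 mM MgCl2, 1 mM EGTA, 1 mM DTT. Protein at 1.2 mg/mL (about 10 μM tubulin) with 0.6 mM GTP, 1% DMSO, 37 °C.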

[25] = system: DLD-1; assay: Antiproliferative activity against human DLD1 cells after 48 hrs by alamar blue assay; type: functional, cell-based; conditions: DLD-1, 48 h; how it was run: as §2
[26] = system: K562; assay: Cell cycle arrest in human K562 cells assessed as accumulation at G2/M phase at 0.003 to. 1 ug/ml after 24 hrs by flow cytometric analysis; type: functional, cell-based; how it was run: as §3
[27] = system: SK-N-AS; assay: Antiproliferative activity against human SK-N-AS cells after 72 hrs by sulforhodamine staining method; type: functional; how it was run: as §1
[28] = system: 5637; assay: Antiproliferative activity against human 5637 cells after 72 hrs by sulforhodamine staining method; type: functional; conditions: Homo sapiens, 5637, 72 h; how it was run: as §1

Question: For `COc1ccc(C(=O)N2c3ccccc3Oc3cc(C#N)ccc32)cc1O`, which GI50 [1] is on record?
Answer: The GI50 was > 10000 nM.

Question: And the IC50 [2]?
Answer: The IC50 was 24 nM.

Question: What about the GI50 [3] of the same molecule?
Answer: Its GI50 is 2.6 nM.

Question: And the GI50 [4]?
Answer: The GI50 was 2250 nM.

Question: What about the IC50 [5] of the same molecule?
Answer: The IC50 was 6 nM.

Question: And the GI50 [6]?
Answer: The GI50 was 62.3 nM.

Question: What about the IC50 [7] of the same molecule?
Answer: Its IC50 is 40 nM.

Question: And the GI50 at 72 h [8]?
Answer: The GI50 at 72 h was > 10000 nM.

Question: What about the Activity [9] of the same molecule?
Answer: The Activity was “Active”.

Question: And the GI50 [10]?
Answer: Its GI50 is 8410 nM.

Question: What about the GI50 [11] of the same molecule?
Answer: The GI50 was 1130 nM.

Question: What about the GI50 [12] of the same molecule?
Answer: Its GI50 is 4260 nM.

Question: What about the GI50 [13] of the same molecule?
Answer: The GI50 was 95.1 nM.

Question: What about the IC50 [14] of the same molecule?
Answer: The IC50 was 11 nM.

Question: And the GI50 [15]?
Answer: Its GI50 is 5600 nM.

Question: What about the GI50 [16] of the same molecule?
Answer: The GI50 was 2 nM.

Question: What about the GI50 [17] of the same molecule?
Answer: Its GI50 is 2.7 nM.

Question: And the GI50 [18]?
Answer: Its GI50 is 1.8 nM.

Question: And the IC50 [19]?
Answer: The IC50 was 16 nM.

Question: What about the GI50 [20] of the same molecule?
Answer: The GI50 was 63.3 nM.

Question: And the GI50 [21]?
Answer: The GI50 was 1.8 nM.

Question: And the GI50 [22]?
Answer: The GI50 was 2 nM.

Question: What about the IC50 [23] of the same molecule?
Answer: The IC50 was 29 nM.

Question: What about the IC50 [24] of the same molecule?
Answer: Its IC50 is 520 nM.

Question: What about the IC50 [25] of the same molecule?
Answer: The IC50 was 16 nM.

Question: What about the Activity [26] of the same molecule?
Answer: Its Activity is “Active”.

Question: And the GI50 [27]?
Answer: The GI50 was 1.8 nM.

Question: What about the GI50 [28] of the same molecule?
Answer: The GI50 was 1.9 nM.
